Ins promoter up – MIN6 insulin promoter up-regulation; z-score at 5 µM; hit rate 0.3% among 190,000; MIN6 insulin promoter-GFP reporter, high-content imaging; stronger effect = higher value; AID 1625;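 active = z-score above 3 at 5 µM with at least 500 cells counted in the well; inconclusive = wells under 500 cells, flagged as cytotoxic or low count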
Insulin prom inh – TRM-6 insulin promoter activity inhibition | TRM-6 cells (human fetal islet line), insulin promoter-eGFP reporter, imaging; reporter expression induced with tamoxifen | inhibition, % at 2 µM | hit rate 0.9% among 130,000;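 active = inhibition above the mean plus 3 SD, with well images judged a real hit on visual review, cut at about 60% in these data, passing the limit was not always enough; inconclusive = inhibition over the cutoff but images rejected on review; inactive = inhibition not above the cutoff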
RBBP9 inhibitor – blocks human serine hydrolase RBBP9; AID 1515; recombinant RBBP9, FP-Rh probe fluorescence polarization; hit rate 0.2% among 220,000; inhibition, % at 7.94 µM; O75884;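 active = inhibition above the campaign mean of all tested compounds plus 3 SD, cut at about 14% in these data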
Target sequence (O75884 whole entry, looked up): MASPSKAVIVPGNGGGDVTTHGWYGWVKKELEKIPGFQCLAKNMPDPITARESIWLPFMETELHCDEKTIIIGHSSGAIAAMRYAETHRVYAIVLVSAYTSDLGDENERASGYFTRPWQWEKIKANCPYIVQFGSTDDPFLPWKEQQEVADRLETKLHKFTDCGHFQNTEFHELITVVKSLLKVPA
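Test system: recombinant human RBBP9. Quantity: 2.5 µM RBBP9 dispensing solution, before mixing. Detection: FP readout at 525/598 nm. Reagent: Serine-hydrolase probe FP-Rh, 375 nM pre-mixing. Measure: % inhibition. Control set: DMSO-treated enzyme wells and wells lacking RBBP9. Buffer or medium: Tris-NaCl-Pluronic buffer, pH 8.0. Times: preincubation 30 min plus labeling 45 min at 25 °C.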
Arbovirus anti – arbovirus infection inhibition | hit rate 0.37% among 200,000 | arbovirus infection cell-based antiviral screen | inhibition, % at 10 µM; in the data active = inhibition above about 30%
Autophagy HCS – autophagy modulation, high-content screen | MEF GFP-LC3 puncta imaging; test concentration mostly 10 µM | calls only at 10 µM (by protocol) | hit rate 0.98% among 190,000 | AID 463193;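 active = percentage of spot-positive cells more than 3 SD above its plate mean, without a fluorescence outlier flag or 80% toxicity; inconclusive = no clear call, values can overlap the other calls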
PKD1 inh – inhibitors of human PKD1 kinase; PKD1 kinase fluorescence polarization assay; Q15139; inhibition, % (no concentration beside the values); hit rate 0.056% among 200,000; in the data active = inhibition above about 50%
Large screens that a line does not name were inactive. Hits are enriched below; roughly 2.1% of the tested compounds scored in any of these assays.

O=S(=O)(c1ccc(Cl)cc1)N1c2ccccc2Oc2nc3ccccc3nc21	none (no result: Ins promoter up)
CCCCC(=O)NC(=S)Nc1cc(C(=O)O)ccc1OC	none (no result: Ins promoter up)
COC(=O)c1cc(-c2ccc(Cl)cc2)n[nH]1	none (no result: Insulin prom inh)
COc1cccc(-c2nc(Oc3cc(C)cc(C)c3)c3ccccc3n2)c1O	Autophagy HCS active (no result: Insulin prom inh)
O=C(Nc1nc(-c2ccc3c(c2)OCO3)cs1)C1COc2ccccc2O1 (stereo not given)	Arbovirus anti 52 (no result: Insulin prom inh)
Cc1cc(=O)[nH]c(/N=C(\N)Nc2ccc3c(c2)OCCO3)n1	none (no result: Insulin prom inh)
Fc1ccccc1N1CCN(c2ncnc3[nH]ncc23)CC1	Arbovirus anti 43
Cc1ccc(NC(=S)N(CCCN2CCN(C)CC2)Cc2cccs2)cc1C	Autophagy HCS active (no result: Insulin prom inh)
O=[N+]([O-])c1cncc([N+](=O)[O-])c1Nc1ccccc1Cl	none (no result: Insulin prom inh)
COc1cccc(NC(=O)N2CCCC2)c1	none
CCOC(=O)N1CCN(Cc2cn[nH]c2-c2ccc(-c3ccccc3)cc2)CC1	none (no result: Insulin prom inh)
CCN1CCc2c(sc3c2c(NCc2ccco2)nc2nnnn23)C1	Arbovirus anti 33 (no result: Ins promoter up, Insulin prom inh)
CCOC(=O)C1C(=O)NC(c2ccccc2)=NC1c1cccc(Br)c1 (stereo not given)	none
COc1ccc(-c2csc(NC(=O)c3ccco3)n2)cc1	Arbovirus anti 65 (no result: Ins promoter up)
Cc1nc2c([nH]c3ccccc32)c(=O)n1N	Insulin prom inh 100
COc1c(S(=O)(=O)N2CCN(c3ccc(F)cc3)CC2)ccc(Cl)c1Cl	Insulin prom inh 74
CCOc1ccccc1NC(=O)CN(c1ccc(OC)cc1)S(=O)(=O)c1c(C)noc1C	Autophagy HCS active (no result: Insulin prom inh)
COc1ccc(CN2CCN(C(=O)C3CCC(CNS(=O)(=O)c4ccc(C)cc4)CC3)CC2)c(OC)c1OC (stereo not given)	Autophagy HCS active (no result: Insulin prom inh)
COc1cccc(C(=O)Nc2nc(-c3ccc4c(c3)OCO4)cs2)c1	Arbovirus anti 42 (no result: Insulin prom inh)
CN(C)C(=O)CSc1cccc2cccnc12	Autophagy HCS active
O=C(Nc1nc2ccccc2s1)c1ccc(OCC2CCCO2)cc1 (stereo not given)	Arbovirus anti 31
CCN(CC)S(=O)(=O)c1ccc(N2CCCCC2)c(C(=O)Nc2ccccc2N2CCOCC2)c1	none
CC(=O)Nc1ccc(C(=O)Nc2nc(-c3ccccn3)cs2)cc1	Arbovirus anti 34 (no result: Insulin prom inh)
C(=Nc1ccc(Nc2ccccc2)cc1)c1ccc2ccccc2c1	Insulin prom inh 64
CC1CCN(S(=O)(=O)c2cccc(C(=O)Nc3nccs3)c2)CC1	none
Cc1ccnc2nc(C(=O)OCC(=O)NCCc3ccccc3)nn12	Insulin prom inh 73
O=C1CCC(=O)N1OCCCOc1ccc2c(c1)CCC2	none
Nc1cccc(C(=O)OCC(=O)Nc2cccc3c2C(=O)c2ccccc2C3=O)c1	Autophagy HCS active
COc1cccc(/C=C2\SC(=O)NC2=O)c1OCc1ccc(C(=O)O)cc1	none (no result: Insulin prom inh)
O=C(c1ccccc1Cl)N(Cc1ccc(Cl)c(Cl)c1)N1C(=O)CCCC1=O	none (no result: Insulin prom inh)
CCCN1CC=C2C(C#N)=C(N)C(C#N)(C#N)C(c3cccc(OC)c3OC)C2C1 (stereo not given)	Autophagy HCS inconclusive (no result: Ins promoter up)
COc1cc(CC(=O)OCC(=O)c2ccc3c(c2)OCCO3)cc(OC)c1OC	Ins promoter up inconclusive, Autophagy HCS active
Oc1c(Br)cc(C2N=C(c3ccccc3)NO2)cc1Br (stereo not given)	Arbovirus anti 33
Cc1ccc2nc(-c3ccccc3O)c(Nc3ccc4c(c3)OCCO4)n2c1	Insulin prom inh 67
c1ccc2c(c1)NC(c1ccncc1)n1c-2nc2ccccc21 (stereo not given)	Insulin prom inh 78 (no result: Ins promoter up)
CC(C)c1ccccc1NC(=O)COC(=O)c1c2c(nc3ccccc13)CCN(Cc1ccccc1)C2	Autophagy HCS active
COc1cccc(C(=O)Nc2nc(-c3ccncc3)cs2)c1	Insulin prom inh 76
CC(=O)c1c(COC(=O)c2ccncc2)nc2ccccc2[n+]1[O-]	Ins promoter up 4.2 (no result: Insulin prom inh)
CCOc1ccc2ccccc2c1C1NC(=S)N(C)C(C)=C1C(=O)OC (stereo not given)	none (no result: Insulin prom inh)
CCNC(=S)N/N=C(\C)c1ccc(N2CCOCC2)cc1	Autophagy HCS active
O=c1c2c(nc3nc(Cc4ccccc4)[nH]n13)CCC2	Insulin prom inh 92 (no result: Ins promoter up)
O=c1c2[nH]c3ccc(Br)cc3c2ncn1CCCn1ccnc1	Insulin prom inh 79
O=C(N/N=C\C=C\c1ccc2c(c1)OCO2)C1COc2ccccc2O1 (stereo not given)	none
CCOc1ccc2nc(N3CCC(C(=O)NCCCN4CCOCC4)CC3)sc2c1	none (no result: Insulin prom inh, Arbovirus anti, Autophagy HCS, PKD1 inh)
c1ccc(-c2cn3nc(-c4ccccc4)c(-c4ccccc4)nc3n2)cc1	Autophagy HCS active
Cc1ccc(Cn2c(=N)n(CC(=O)c3ccc([N+](=O)[O-])cc3)c3ccccc32)cc1	Ins promoter up inconclusive (no result: Insulin prom inh)
CC(NC(=O)c1ccco1)C(c1cccs1)N1CCN(c2ccccc2F)CC1 (stereo not given)	none
CCCSC1=C(C#N)C(c2ccc(Cl)cc2Cl)CC(=O)N1 (stereo not given)	none
O=C(O)c1ccc2c3c(cccc13)C(=O)N(c1ccccc1)C2=O	none (no result: Insulin prom inh)
COCc1cc(=O)[nH]c(Nc2nc3ccc(C)cc3o2)n1	Autophagy HCS active
COC(=O)c1ccc(CSc2nc(C)nc3c2c(=O)n(C)c(=O)n3C)o1	none (no result: Insulin prom inh, RBBP9 inhibitor)
Cc1sc2ncnc(SCC(=O)NC3CC3)c2c1C	Insulin prom inh 100
CCC1CCCCN1C(=O)c1cccc(S(=O)(=O)Nc2cc(C(F)(F)F)ccc2Cl)c1 (stereo not given)	none
O=c1c2c(-c3ccccc3)csc2nc2n1CCC2	none
O=[N+]([O-])c1cc(-c2cnc3ccccc3n2)ccc1Oc1ccc(Cl)cc1	Autophagy HCS active (no result: Insulin prom inh)
CCOc1nc(SC(C(C)=O)C(=O)Nc2ccccc2)nc(N(C)C)n1 (stereo not given)	none
O=C(COC(=O)CCC(=O)c1cccs1)NC1CC1	none (no result: Insulin prom inh)
COc1ccc(S(=O)(=O)c2nnn(-c3ccccc3Cl)c2N)cc1	Insulin prom inh 73
CCOc1ccc2nc(N3CCCC(C(=O)NCCCN4CCOCC4)C3)sc2c1 (stereo not given)	Autophagy HCS active (no result: Insulin prom inh)
Cc1ccc2c(c1)c1c(n2CC(O)Cn2c(C)nc3ccccc32)/C(=N\O)CCC1 (stereo not given)	none
Cn1c(SCC(=O)c2ccccc2F)nnc1C1CC1	none
Cc1sc2nc(CSc3nc4ccccc4c(=O)n3CCCN3CCOCC3)[nH]c(=O)c2c1C	none
CCNC(=O)CN(c1ccc(CC)cc1)S(C)(=O)=O	Arbovirus anti 46.2
N#CCc1c(C#N)c(N)nc(N2CCN(S(=O)(=O)c3ccccc3)CC2)c1C#N	none (no result: Ins promoter up)
Cc1c(O)c2c3c(cccc3c1O)C(=O)N(c1ccccc1)C2=O	Arbovirus anti 35

High-throughput results: PubChem, several laboratories
